According to the array DNA melting data of Ke et al. (doi:10.1101/2024.01.08.574731):

Assays:
[1] = folding enthalpy; higher = less favourable; fluorescence melt of hairpins on a sequencing array, two-state fit; settings: sodium 0.088 M
Method in brief: (§1)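 With Cy3 and quencher oligos annealed, library hairpins on a sequenced MiSeq flow cell were imaged for Cy3 fluorescence in 50 mM Na-HEPES pH 8.0, 25 mM NaCl, in 2.5 °C steps up to 60 °C. Melting temperature and folding enthalpy were derived from bootstrapped two-state fits of signals normalised to pre-quench Cy3 and to control constructs. Four replicates were combined by inverse variance, with fitted temperatures raised by 9.35 °C to match UV melts.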

[2] = melting temperature; fluorescence melt of hairpins on a sequencing array, two-state fit, raised by 9.35 °C to match UV melts; settings: sodium 0.088 M
Method in brief: as §1

Sequence | folding enthalpy [1] | Tm [2]
GTGAATCGAAAGATCAC (((.(((....)))))) | -26.3 kcal/mol | 45.3 °C
GATCGTGATACGATC ((((((...)))))) | -35.9 kcal/mol | 57.2 °C
GGCACCGAAAGGTGCGCC ((((((....)))..))) | -6.18 kcal/mol | 66.1 °C
GCTTAGCGAAAGCTGGGC ((..(((....)))..)) | -20.1 kcal/mol | 51.8 °C
GGTAGCGAAAGCTGGACC ((((((....)))..))) | -12.6 kcal/mol | 37.4 °C
GACGACCGAAAGGTGGTC (((.(((....))).))) | -34.8 kcal/mol | 56 °C
GTATGACGAAAGTCCTAC (((.(((....))).))) | -24.3 kcal/mol | 38.9 °C
GGCAGGGCGAAAGCCGCC (((..(((....)))))) | -18.4 kcal/mol | 63.3 °C
GGAATGGGAAACCGTTTC (.((.((....)).)).) | -18 kcal/mol | 30.7 °C
GCCTCCCCGAAAGGGGGC (((..(((....)))))) | -9.45 kcal/mol | 52.5 °C
GATCTCGCGTGAGATC ((((((....)))))) | -34.7 kcal/mol | 53.8 °C
GGGGATGGAAACATCCTC (.(((((....))))).) | -24.4 kcal/mol | 52.4 °C
GATTCAGGAAACTGAGTC ((.((((....)))).)) | -31.1 kcal/mol | 38.5 °C
GATCGTCGGAACGATC ((((((....)))))) | -27.3 kcal/mol | 52.7 °C
GATTTACGAAAGTATATC (((.(((....))).))) | -24.2 kcal/mol | 35.6 °C
GATCCCACTAGGGATC ((((((....)))))) | -33.1 kcal/mol | 65.9 °C
GATCATGGCCATGATC ((((((....)))))) | -49.5 kcal/mol | 56.3 °C
GTTTGCGAAAGCACGAAC ((((((....)))..))) | -9.85 kcal/mol | 27.1 °C
GCTGCAGGAAACTGTAGC (((.(((....))).))) | -34.3 kcal/mol | 52 °C
GATCCGGCGACGGATC ((((((....)))))) | -33.4 kcal/mol | 67.4 °C
GCGGGCGAAAGCCTTCGC ((((((....)))..))) | -15.7 kcal/mol | 50.1 °C
GATCACGAGAGTGATC ((((((....)))))) | -28.4 kcal/mol | 67.8 °C
GACCTCCGAAAGGAGTC (((.(((....)))))) | -15.3 kcal/mol | 49.2 °C

Sequence | folding enthalpy [1] | Tm [2]
GGGTCCGAAAGGATCCCC ((((((....)))..))) | -14.6 kcal/mol | 60.5 °C
GATACGGGAAACCGTATC (((((((....))))))) | -35.8 kcal/mol | 59.4 °C
GGTAACGAAAGTTCCACC ((((((....)))..))) | -12.3 kcal/mol | 33.3 °C
CGGACGGAAACGTACCCG ((((((....)))..))) | -14.4 kcal/mol | 34.5 °C
CGAAACCGGAAACGGTCG (((..(((....)))))) | -14.9 kcal/mol | 43.8 °C
GAGTACGCGAAAGCGCTC (((..(((....)))))) | -10 kcal/mol | 34.6 °C
GAGGTACCGAAAGGTCTC (((..(((....)))))) | -17.5 kcal/mol | 31.4 °C
GAGTGGGGAAACTCGCTC (((.(.(....).).))) | -29.6 kcal/mol | 40.4 °C
CGCGCGGAAACGCACGCG ((((((....)))..))) | -22.1 kcal/mol | 57.1 °C
GCAGAACGAAAGTTGTGC (((.(((....))).))) | -32.1 kcal/mol | 55.4 °C
GCGATGACTCGC ((((....)))) | -21.7 kcal/mol | 47.2 °C
GGATGCGAAAGCAACTCC ((((((....)))..))) | -11.9 kcal/mol | 41.8 °C
GAGGTTGGAAACAATCTC (((.(((....))).))) | -35.5 kcal/mol | 44.1 °C
CGTGTGAAAACACG (((((....))))) | -29.3 kcal/mol | 58.6 °C
GATCGTATCTACGATC ((((((....)))))) | -37.9 kcal/mol | 57.6 °C
GCCAACCGAAAGGTGGC (((.(((....)))))) | -22.9 kcal/mol | 67.4 °C
GTACCCGAAAGGGTGTAC ((((((....)))..))) | -10.1 kcal/mol | 40.3 °C
CGTACCGGAAACGGACG (((.(((....)))))) | -21.2 kcal/mol | 45.7 °C
GTAAAGTCGAAAGACTAC (((..(((....)))))) | -11.7 kcal/mol | 31.9 °C
GCCTAAGCGAAAGCTGGC (((..(((....)))))) | -24.3 kcal/mol | 52.3 °C
GGGCATGGAAACACGCCC ((((.((....)).)))) | -45.3 kcal/mol | 51.8 °C
GATTGGGGAAACTCGATC (((.(.(....).).))) | -15.4 kcal/mol | 30 °C
GCCTGCGAAAGCACAGGC ((((((....)))..))) | -24 kcal/mol | 55.5 °C

Sequence | folding enthalpy [1] | Tm [2]
GTGGTCGAAAGACTCAC ((((((....))).))) | -19.6 kcal/mol | 46.2 °C
GATAGCGCGAAAGCGATC (((..(((....)))))) | -9.46 kcal/mol | 32.2 °C
GCGTACGAAAGTAGTCGC ((((((....)))..))) | -25.1 kcal/mol | 45.3 °C
GCAAGGCGAAAGCATTGC ((((.((....)).)))) | -38.2 kcal/mol | 67.2 °C
GCTTTTGGAAACAAAAGC (((((((....))))))) | -42.2 kcal/mol | 61.5 °C
GTAGATCGAAAGATTAC (((.(((....)))))) | -13.5 kcal/mol | 29.3 °C
GCCGAGGGAAACCTCGAC (.(((((....))))).) | -14.1 kcal/mol | 49.5 °C
GATCGATCGGTCGATC ((((((....)))))) | -41.6 kcal/mol | 52 °C
GCTCAGCGAAAGCTAAGC (((.(((....))).))) | -40.3 kcal/mol | 46.7 °C
GATGGGGGAAACCCCATC (((((((....))))))) | -31.2 kcal/mol | 65.4 °C
GTACATGGAAACATGTAC (((((((....))))))) | -51.6 kcal/mol | 55.7 °C
GTTCCGGGAAACCGAAAC (((.(((....))).))) | -25 kcal/mol | 38.5 °C
GATCAAAACTTGATC ((((((...)))))) | -27.6 kcal/mol | 41.7 °C
GCCCGTACGAAAGTAGGC (((..(((....)))))) | -17.9 kcal/mol | 46.3 °C
GACGCACGAAAGTGGTC (((.(((....)))))) | -16.9 kcal/mol | 51.7 °C
GATCGGCTCGCCGATC ((((((....)))))) | -35.9 kcal/mol | 69.3 °C
GATATTGGAAACAATGTC ((.((((....)))).)) | -30.9 kcal/mol | 36.3 °C
GTGGATGCGAAAGCACAC (((..(((....)))))) | -17.9 kcal/mol | 45.4 °C
GCTAGCACGAAAGTGAGC (((..(((....)))))) | -17.4 kcal/mol | 35.1 °C
CGCCTTCGGAAACGAGCG (((..(((....)))))) | -13.6 kcal/mol | 36.3 °C
GATCACCATTGTGATC ((((((....)))))) | -39.2 kcal/mol | 56.3 °C
GAGTACGAAAGTAACCTC ((((((....)))..))) | -14.8 kcal/mol | 27.8 °C
GCCAACGAAAGTTGGGGC ((((((....)))..))) | -15.3 kcal/mol | 65.4 °C

Sequence | folding enthalpy [1] | Tm [2]
GTGAAAGGAAACTTCCAC (((.(((....))).))) | -16.3 kcal/mol | 27.8 °C
GCTTCGCGAAAGCCACGC ((.(.((....)).).)) | -8.03 kcal/mol | 27.8 °C
GTTTGACGAAAGTCAAC (((.(((....)))))) | -14 kcal/mol | 46 °C
GTTAGCGGAAACGCTGAC ((.((((....)))).)) | -29.4 kcal/mol | 52.3 °C
GTATACGAAAGTAATAC ((((((....))).))) | -19.2 kcal/mol | 35.5 °C
GACCGGCCGAAAGGCGTC (((..(((....)))))) | -12.5 kcal/mol | 38.4 °C
GCCCTGCGAAAGCAGCGC ((.((((....)))).)) | -17.5 kcal/mol | 56.2 °C
GTGATCGAAAGATACAC ((((((....))).))) | -22.1 kcal/mol | 35.8 °C
GACAGTGGAAACACTGTC (((((((....))))))) | -39.5 kcal/mol | 60.8 °C
TGAATGAAAATTCA (((((....))))) | -9.75 kcal/mol | 30.4 °C
GTAGTGTCGAAAGACTAC (((..(((....)))))) | -15.1 kcal/mol | 33.3 °C
GTGGTCGGAAACGACTAC ((.((((....)))).)) | -30 kcal/mol | 53.7 °C
CTGCTGAAAAGCAG (((((....))))) | -22.2 kcal/mol | 58.9 °C
CAAAGGAAACTTTG (((((....))))) | -16.2 kcal/mol | 35 °C
GCGCCAGGAAACTGGCAC (.(((((....))))).) | -12.2 kcal/mol | 47.5 °C
GATCCTGTATAGGATC ((((((....)))))) | -41.6 kcal/mol | 59 °C
GTCGATGGAAACGTTGAC (((.(.(....).).))) | -20.5 kcal/mol | 34.6 °C
GACTATACGAAAGTAGTC (((..(((....)))))) | -24.4 kcal/mol | 34.1 °C
GCAGAGCGAAAGCTGTGC (((.(((....))).))) | -44.2 kcal/mol | 59 °C
GATCCCGCCGGGGATC ((((((....)))))) | -37.7 kcal/mol | 63.1 °C
GTATTAGGAAACTAGTAC (((.(((....))).))) | -16.2 kcal/mol | 29 °C
GGCCAAGGAAACTTGGTC (.(((((....))))).) | -35.1 kcal/mol | 53.3 °C
GATCTCTCCGAGATC ((((((...)))))) | -40.7 kcal/mol | 56.7 °C
